Key:
[1] = tested on: Liver; test: Metabolic stability in CD-1 mouse liver microsomes assessed as parent compound remaining at 1 uM after 1 hr; assay type: ADME, microsome
[2] = Metabolic stability in hamster liver microsomes assessed as parent compound remaining at 1 uM after 1 hr; assay type: ADME, microsome; details: read-out: Stability
[3] = tested on: Liver; test: Metabolic stability in human liver microsomes assessed as parent compound remaining at 1 uM after 1 hr; assay type: ADME, microsome
[4] = Metabolic stability in hamster liver microsomes assessed as parent compound remaining at 0.5 uM after 0.5 hr; assay type: ADME, microsome; details: read-out: Stability
[5] = tested on: Liver; test: Metabolic stability in CD-1 mouse liver microsomes assessed as parent compound remaining at 0.5 uM after 0.5 hr; assay type: ADME, microsome
[6] = tested on: Liver; test: Metabolic stability in human liver microsomes assessed as parent compound remaining at 0.5 uM after 0.5 hr; assay type: ADME, microsome
[7] = Volume of distribution at steady state in golden Syrian hamster at 2 mg/kg, iv by LC-MS/MS analysis; assay type: ADME, organism-based, Mesocricetus auratus; details: in vivo, read-out: Vdss
Method in brief: (§1)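 Fasted female golden Syrian hamsters given 2 mg/kg iv as a solution in 20% NMP and 40% PEG-400 in citrate buffer pH 3. Plasma concentrations determined by LC–MS/MS to derive PK parameters.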

[8] = Tmax in golden Syrian hamster at 40 mg/kg, po by LC-MS/MS analysis; assay type: ADME, organism-based, Mesocricetus auratus; details: in vivo
[9] = Clearance in golden Syrian hamster at 2 mg/kg, iv by LC-MS/MS analysis; assay type: ADME, organism-based, Mesocricetus auratus; details: in vivo
[10] = Half life in golden Syrian hamster at 2 mg/kg, iv by LC-MS/MS analysis; assay type: ADME, organism-based, Mesocricetus auratus; details: in vivo
Method in brief: (§2)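 Fasted female golden Syrian hamsters. IV dose was 2 mg/kg as a solution in 20% NMP and 40% PEG-400 in citrate buffer (pH 3). Oral dosing at 40–50 mg/kg used PEG-400 as vehicle. Plasma was quantified by LC–MS/MS. AUClast was taken to the last time point (24 or 48 h).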

[11] = AUClast in golden Syrian hamster at 2 mg/kg, iv after 24 to 48 hrs by LC-MS/MS analysis; assay type: ADME, organism-based, Mesocricetus auratus; details: in vivo; method in brief: as §2
[12] = AUClast in golden Syrian hamster at 40 mg/kg, po after 24 to 48 hrs by LC-MS/MS analysis; assay type: ADME, organism-based, Mesocricetus auratus; details: in vivo; method in brief: as §2
[13] = Cmax in golden Syrian hamster at 40 mg/kg, po by LC-MS/MS analysis; assay type: ADME, organism-based, Mesocricetus auratus; parameters: dose 40 mg/kg, route oral; details: in vivo; method in brief: as §2
[14] = Half life in golden Syrian hamster at 40 mg/kg, po by LC-MS/MS analysis; assay type: ADME, organism-based, Mesocricetus auratus; details: in vivo
[15] = Half life in Swiss albino mouse at 40 mg/kg, po by LC-MS/MS analysis; assay type: ADME, organism-based; details: in vivo
[16] = tested on: Syrian golden hamster; test: Oral bioavailability in golden Syrian hamster at 40 mg/kg by LC-MS/MS analysis; assay type: ADME, organism-based, Mesocricetus auratus; details: in vivo
[17] = tested on: Mus musculus; test: Cmax in Swiss albino mouse at 40 mg/kg, po by LC-MS/MS analysis; assay type: ADME, organism-based; parameters: dose 40 mg/kg, route oral; details: in vivo
[18] = tested on: Mus musculus; test: Tmax in Swiss albino mouse at 40 mg/kg, po by LC-MS/MS analysis; assay type: ADME, organism-based; details: in vivo
[19] = tested on: Mus musculus; test: AUClast in Swiss albino mouse at 40 mg/kg, po after 24 to 48 hrs by LC-MS/MS analysis; assay type: ADME, organism-based; details: in vivo
[20] = Initial concentration in golden Syrian hamster at 2 mg/kg, iv by LC-MS/MS analysis; assay type: ADME, organism-based, Mesocricetus auratus; details: in vivo; method in brief: as §1

SMILES | Stability [1] [%] | remaining at 1 h, 1 µM [2] [%] | Stability [3] [%] | remaining at 0.5 h, 0.5 µM [4] [%] | Stability [5] [%] | Stability [6] [%] | other results
O=[N+]([O-])c1cn2c(n1)OC[C@H](NCc1ccc(OC(F)(F)F)cc1)C2 | 61 | 7.5 |  |  |  |  | 
O=[N+]([O-])c1cn2c(n1)OC[C@@H](OCc1ccc(OC(F)(F)F)cc1)C2 [PRETOMANID] |  |  | 82 |  |  |  | 
O=[N+]([O-])c1cn2c(n1)OC[C@H](OCc1cccnc1-c1ccc(OC(F)(F)F)cc1)C2 | 44 | 3 | 35 |  |  |  | 
O=[N+]([O-])c1cn2c(n1)OC[C@H](OCc1ccc(OC(F)(F)F)cc1)C2 | 86 |  |  | 31 |  |  | 
O=[N+]([O-])c1cn2c(n1)OC[C@@H](OCc1cccc(-c3ccc(F)cc3)n1)C2 |  |  |  |  | 74 | 96 | 
O=[N+]([O-])c1cn2c(n1)OC[C@H](OCc1cccc(-c3ccc(F)cc3)n1)C2 |  |  |  |  | 68 | 79 | 
O=[N+]([O-])c1cn2c(n1)OC[C@H](OCc1ccc(-c3ccc(OC(F)F)cc3)nc1)C2 | 56 | 7.9 | 58 |  |  |  | 
CC1(C)Oc2nc([N+](=O)[O-])cn2CC1OCc1ccc(OC(F)(F)F)cc1 (stereo not given) | 72 |  | 92 |  |  |  | 
O=[N+]([O-])c1cn2c(n1)OC[C@H](Oc1ccc(-c3ccc(F)cc3)nc1)C2 | 59 |  | 73 |  |  |  | 
O=[N+]([O-])c1cn2c(n1)OC[C@H](OCc1ccc(-c3ccc(F)cc3)cn1)C2 | 66 | 10 | 58 | 37 | 77 | 85 | 
O=[N+]([O-])c1cn2c(n1)OC[C@@H](OCc1ccn(-c3ccc(OC(F)(F)F)cc3)n1)C2 | 67 |  | 87 |  |  |  | 
O=[N+]([O-])c1cn2c(n1)OC[C@H](OCc1ccc(-c3ccc(OC(F)F)cc3)cn1)C2 | 56 | 11 | 49 | 45 | 86 | 71 | 
O=C(N[C@H]1COc2nc([N+](=O)[O-])cn2C1)c1cccc(OC(F)(F)F)c1 |  | 59 |  |  |  |  | 
O=[N+]([O-])c1cn2c(n1)OC[C@@H](OCc1ccc(-c3ccc(OC(F)F)cc3)cn1)C2 |  |  |  | 59 | 88 | 92 | 
O=C(Nc1ccccc1OC(F)(F)F)N[C@@H]1COc2nc([N+](=O)[O-])cn2C1 |  |  |  | 64 | 43 | 74 | 
O=[N+]([O-])c1cn2c(n1)OC[C@H](Oc1ccc(-c3ccc(OC(F)(F)F)cc3)nc1)C2 | 35 |  | 40 |  |  |  | 

Further lines, with some results ahead:

Stability [1] [%] | remaining at 1 h, 1 µM [2] [%] | Stability [3] [%] | remaining at 0.5 h, 0.5 µM [4] [%] | Stability [5] [%] | Stability [6] [%] | SMILES | other results
 |  |  | 75 | 100 | 73 | O=[N+]([O-])c1cn2c(n1)OC[C@@H](OCc1ccc(-c3ccc(OC(F)(F)F)cc3Cl)cn1)C2 | 
41 | 9.2 | 37 |  |  |  | O=[N+]([O-])c1cn2c(n1)OC[C@H](OCc1ccc(-c3ccc(OC(F)(F)F)cc3F)nc1)C2 | Vd [7]: 3.2 L/kg; Tmax [8]: 3.3 h; clearance [9]: 0.528 L/h/kg; half-life [10]: 5.3 h; AUC(0-t) [11]: 3.69 µg·h/mL; AUC(0-t) [12]: 46.5 µg·h/mL; Cmax [13]: 4.7 µg/mL; half-life [14]: 5.8 h
 |  |  | 43 | 75 | 78 | O=[N+]([O-])c1cn2c(n1)OC[C@@H](OCc1csc(-c3ccc(OC(F)(F)F)cc3)n1)C2 | 
 |  |  | 31 | 78 | 75 | O=[N+]([O-])c1cn2c(n1)OC[C@@H](OCc1cccc(-c3ccc(OC(F)(F)F)cc3)n1)C2 | 
 |  |  | 69 | 84 | 88 | O=[N+]([O-])c1cn2c(n1)OC[C@@H](OCc1ccc(-c3ccc(OC(F)(F)F)cc3F)cn1)C2 | 
 |  |  | 31 | 68 | 68 | O=[N+]([O-])c1cn2c(n1)OC[C@H](OCc1cccc(-c3ccc(OC(F)(F)F)cc3)n1)C2 | 
27 | 5.8 | 16 | 57 | 81 | 65 | O=[N+]([O-])c1cn2c(n1)OC[C@H](OCc1ccc(-c3ccc(OC(F)(F)F)cc3Cl)cn1)C2 | 
 | 10 | 27 | 61 |  |  | O=[N+]([O-])c1cn2c(n1)OC[C@H](OCc1ccc(-c3ccc(OC(F)(F)F)cc3)cn1)C2 | half-life [15]: 9.4 h; F [16]: 100%; Vd [7]: 8.2 L/kg; clearance [9]: 1.38 L/h/kg; half-life [10]: 6.3 h; Cmax [17]: 16 µg/mL; AUC(0-t) [11]: 1.3 µg·h/mL; Tmax [18]: 4.7 h; AUC(0-t) [12]: 62.7 µg·h/mL; Cmax [13]: 5.7 µg/mL; AUClast [19]: 211 µg·h/mL; half-life [14]: 5.8 h; C0 [20]: 0.65 µg/mL
57 | 5.2 | 59 |  |  |  | O=[N+]([O-])c1cn2c(n1)OC[C@H](OCc1ccc(-c3ccc(F)cc3F)cn1)C2 | F [16]: 37%; Vd [7]: 4 L/kg; Tmax [8]: 0.75 h; clearance [9]: 3.78 L/h/kg; half-life [10]: 0.83 h; AUC(0-t) [11]: 0.48 µg·h/mL; AUC(0-t) [12]: 3.95 µg·h/mL; Cmax [13]: 1.9 µg/mL; half-life [14]: 0.83 h; C0 [20]: 0.93 µg/mL
0.2 |  | 8 |  |  |  | O=[N+]([O-])c1cn2c(n1)OC[C@H](OCc1ncccc1-c1ccc(OC(F)(F)F)cc1)C2 | 
